Assay outcomes: PubChem BioAssay, several laboratories
Most compounds without a hit are left out; they make up all but 1.6% or so of the library.
procasp3 activ – activates human procaspase-3 | P42574 | recombinant procaspase-3 D3A, Ac-DEVD-pNA absorbance 405 nm | activation, % at 8.5 µM | hit rate 0.11% among 330,000;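 active means activation above the mean of all tested compounds plus 3 SD, cut at about 21% in these data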;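 further: 0% = DMSO alone and 100% = DMSO wells spiked with extra 5 µM PC-3 D3A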
Target sequence (P42574 whole entry D9A/D28A/D175A): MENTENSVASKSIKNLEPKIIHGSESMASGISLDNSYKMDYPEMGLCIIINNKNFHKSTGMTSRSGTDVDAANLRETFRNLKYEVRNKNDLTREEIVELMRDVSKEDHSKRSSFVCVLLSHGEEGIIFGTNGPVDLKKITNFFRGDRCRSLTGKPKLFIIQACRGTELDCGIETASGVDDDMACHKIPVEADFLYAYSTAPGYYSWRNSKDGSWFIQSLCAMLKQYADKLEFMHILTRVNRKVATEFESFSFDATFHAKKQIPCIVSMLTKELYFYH
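Evaluation: percent activation relative to control range; Material: Procaspase-3 D3A mutant, all three cleavage aspartates alanine; Compound: single dose, 8.5 µM nominal compound, 0.8% DMSO; Replication: one well per compound; Signal: absorbance at 405 nm, 0 and 120 min; Schedule: 1 h preincubation plus 2 h reaction at 25 °C.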
Neddyl block – cullin neddylation inhibition; P61081+Q13564; TR-FRET cullin neddylation, biochemical; calls only at 25 µM; hit rate 0.58% among 360,000; AID 651699; in the data active means inhibition above about 36%
proKLK7 act – proKLK7 (human) activation, primary screen. P49862. purified proKLK7, EDANS-DABCYL substrate fluorescence; 100% is mature enzyme control, 0% vehicle. activation, % at 7 µM. hit rate 0.9% among 370,000. AID 652039;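 active means activation above the mean of all tested compounds plus 3 SD, computed per campaign excluding outliers beyond control limits, cut at about 13% in these data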
procasp7 counter – activates human procaspase-7, counter-screen for procaspase-3 activators; hit rate 0.093% among 330,000; activation, % at 8.5 µM; recombinant procaspase-7, Ac-DEVD-pNA absorbance 405 nm; D23A/D198A/D206A triple mutant, cannot self-cleave; scale: DMSO 0, 5 µM enzyme 100;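 active means percent activation above the screen-wide mean plus 3 SD, cut at about 25% in these data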
Target sequence (P55210 whole entry D23A/D198A/D206A): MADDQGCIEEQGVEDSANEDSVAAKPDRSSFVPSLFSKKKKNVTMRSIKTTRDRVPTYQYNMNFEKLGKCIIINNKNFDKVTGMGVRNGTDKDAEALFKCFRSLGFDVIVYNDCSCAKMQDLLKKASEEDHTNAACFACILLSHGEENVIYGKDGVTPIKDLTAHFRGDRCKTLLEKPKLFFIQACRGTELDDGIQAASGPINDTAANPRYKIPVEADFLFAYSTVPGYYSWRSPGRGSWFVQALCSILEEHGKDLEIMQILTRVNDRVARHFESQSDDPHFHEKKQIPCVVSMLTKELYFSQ
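Assay system – Uncleavable procaspase-7 mutant enzyme · Quantity – 2 µM procaspase-7 mutant as dispensed · Times – 1 h preincubation, 2 h reaction · Dosing – single nominal 8.5 µM compound dose, 0.8% DMSO final · Buffer or medium – Zinc-free 50 mM HEPES buffer, pH 7.4, with NaCl and Triton X-100 · Detection – Epi-absorbance of released pNA at 405 nm, two timepoints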
Neddyl conf – confirmation of human cullin neddylation inhibitors; shares compounds with Neddyl block; TR-FRET cullin neddylation biochemical assay; calls only at 25 µM; hit rate 13% among 1,800; AID 652217; in the data active means inhibition above about 40%;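 further: neddylation substrate is the cullin 1 ring ligase complex with SKP2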
Numbers without * were called inactive; i = inactive; nt = not tested or not shown; + = active, no number.

SMILES | procasp3 activ | Neddyl block | proKLK7 act | procasp7 counter | Neddyl conf
COCCCn1cnc2c(c1=O)c1nc3ccccc3nc1n2CCc1ccccc1 | nt | + | -4 | nt | i
Cc1nn(-c2ccccc2)c2sc(C(=O)N3CCN(C(c4ccccc4)c4ccc(Cl)cc4)CC3)cc12 (stereo not given) | nt | nt | -1 | nt | nt
CC1CCCN(Cc2c(O)ccc3c(=O)c(-c4ccc(Cl)cc4)coc23)C1 (stereo not given) | nt | nt | -1 | nt | nt
COc1cc(Cn2c3ccc(NC(=O)NCc4ccc(F)cc4)cc3c(=O)n2C)ccc1F | nt | nt | 3 | nt | nt
COc1ccc(CCN2C(=NC(C)=O)SC3CS(=O)(=O)CC32)cc1OC (stereo not given) | 8 | i | 0 | 9 | nt
C=CCN(CC#Cc1ccccc1)Cc1ccc2c(c1)OCO2 | nt | nt | 0 | nt | nt
CCN(CC)C(=O)c1ccc2nc(-c3ccccc3)c(-c3ccccc3)nc2c1 | 4 | + | 2 | 8 | i
O=C1NC(c2ccccc2)=C(c2ccc3ccccc3n2)C(c2ccccc2)N1 (stereo not given) | -4 | + | 0 | 0 | i
CC(=O)c1c(O)ccc2c(-c3ccccc3)cc(=O)oc12 | -4 | i | 5 | 2 | nt
Cc1ccc(S(=O)(=O)Nc2nc3ccccc3nc2NCC2CCCO2)cc1C (stereo not given) | 0 | + | 4 | 2 | i
CCN1CCN(CCCNC(=O)c2cc3cc4ccc(OC)cc4nc3o2)CC1 | -1 | nt | nt | 3 | nt
Cn1c(=O)c2cc(NC(=O)Nc3ccccc3)ccc2n1Cc1ccccc1 | nt | nt | -1 | nt | nt
CC(NCCN(C)C)C1CCC2C3CCc4cc(O)ccc4C3CCC12C (stereo not given) | nt | i | 0 | nt | nt
CCCCn1c2nc3ccccc3nc2c2c(=O)n(CCC)cnc21 | 5 | nt | 0 | -2 | nt
O=C(NCc1ccccc1Cl)c1cnn2cccnc12 | 5 | + | 1 | 4 | i
COc1cccc(C(=O)COc2ccc3ccc(=O)oc3c2)c1 | -9 | i | 1 | -10 | nt
Cc1[nH]c2ccccc2c1CCN(Cc1cccs1)C(=O)Nc1cccc2c1OCO2 | nt | nt | 0 | nt | nt
Cc1cc(C)nc(NS(=O)(=O)c2ccc(NC(=O)CSc3nc(-c4ccccc4)c(C#N)c(=O)[nH]3)cc2)n1 | -1 | i | 0 | 8 | nt
CC(C)CN(C(=O)COC(=O)c1ccccc1NCc1ccco1)c1c(N)n(Cc2ccccc2)c(=O)[nH]c1=O | 0 | + | -3 | -2 | i
CC(C)n1ncc2c(C(=O)NCCc3ccc(S(N)(=O)=O)cc3)cc(C3CC3)nc21 | nt | + | 1 | nt | nt
Cc1cc(NC(=O)c2ccc(Br)o2)ccc1NC(=O)c1ccco1 | 0 | i | 0 | 4 | nt
Cc1ccccc1C(=O)NNC(=S)NC(=O)c1ccc(Cl)cc1Cl | -2 | i | 0 | -21 | nt
CN(C)C(=O)c1ccc(NC(=O)c2cc(-c3ccco3)nc3ccccc23)cc1 | nt | + | 4 | nt | nt
COc1cc(/C=C/C2=NNC(=O)CC2)cc(OC)c1OC | -3 | + | 2 | -3 | i
O=C(OCCN1CCN(C2CN(Cc3cn(Cc4ccc([N+](=O)[O-])cc4)nn3)S(=O)(=O)C2)CC1)c1cc2ccccc2o1 (stereo not given) | nt | nt | 0 | nt | nt
SMILES | procasp3 activ | Neddyl block | proKLK7 act | procasp7 counter | Neddyl conf
O=C(Nc1ccc(Cl)cc1C(=O)c1ccccn1)c1ccccc1 | nt | i | 0 | nt | nt
COC(=O)C1=CN(CCOC23CC4CC(CC(C4)C2)C3)C=C(C(=O)OC)C1c1ccsc1 | -5 | nt | -77 | -3 | nt
Cn1nc2c3cc(F)ccc3n(Cc3ccc(F)cc3)cc-2c1=O | -2 | i | 0 | -2 | nt
COc1ccccc1-n1c(-c2ccc(NS(C)(=O)=O)cc2)n[nH]c1=S | 0 | + | -2 | -13 | i
Cc1cnc(CNC(=O)C2(C)CCCN2CC(C)C)cn1 (stereo not given) | nt | i | 0 | nt | nt
COc1ccc(CCNC(=O)c2cc3c(=O)n4ccccc4nc3n(CC3CCCO3)c2=N)cc1 (stereo not given) | nt | i | 2 | nt | nt
COc1ccc2cc3cc(C(=O)NCCc4ccc(OC)c(OC)c4)oc3nc2c1 | -1 | + | -74 | -2 | +
COCCn1c(=N)c(S(=O)(=O)c2ccc(Br)cc2)cc2c(=O)n3ccccc3nc21 | -22 | + | -1 | -18 | i
CC(=O)N1CCCN(S(=O)(=O)c2ccc3c(c2)c(=O)n(C)c(=O)n3C)CC1 | nt | nt | 0 | nt | nt
N#CCn1c2ccccc2c2nc3ccccc3nc21 | -6 | + | 1 | -13 | i
CN(Cc1cn(CC2CCCCC2)nn1)S(=O)(=O)c1ccccc1Br | nt | nt | 0 | nt | nt
COC(=O)C1=C(C)N(C)C(C)=C(C(=O)OC)C1c1ccsc1 | 6 | i | 1 | 5 | nt
Cc1ccc(C(=O)c2oc3ccccc3c2NC(=O)c2cc(-c3cc(C)ccc3O)n[nH]2)cc1 | -11 | + | -1 | -19 | i
COC(=O)[C@]12C[C@H](CC(=O)NCCc3ccccc3OC)C(=O)N(CCC3=CCCCC3)C1=C[C@H](C(C)C)O[C@@H]2C1CC1 | nt | nt | 1 | nt | nt
COc1cccc(CC(=O)n2nc(N)c3cc4ccc(OC)cc4nc32)c1 | 9 | + | -1 | 5 | i
Cc1cccn2c(=O)c(C=Nc3ccccc3)c(NCCO)nc12 | -1 | + | 8 | 3 | i
CCOC(=O)c1cc2c(=O)n3ccccc3nc2n(CCCOC)c1=NC(=O)c1cccnc1 | -4 | nt | nt | 1 | nt
C=Cc1ncc(OC)c2c1[nH]c1ccccc12 | 8 | + | nt | -10 | nt
CCCC(C)NC(=O)c1cc(S(=O)(=O)N2CCCCCC2)ccc1OC (stereo not given) | 7 | i | 0 | -6 | nt
Cc1cccc(C)c1NC(=O)c1ccc(OCc2c(C)noc2C)cc1 | -4 | + | 0 | -3 | i
CCOC(=O)C1=C(C)NC(C)=C(C(=O)OCC)C1C | 4 | + | 3 | -8 | nt
Fc1ccc(-c2cc(C(F)(F)F)n3ncnc3n2)cc1 | 9 | + | 2 | -1 | nt
OC1CCN(c2cc(-c3ccccc3)nc3cc(-c4ccc(F)cc4)nn23)CC1 | 12 | nt | -36 | -11 | nt
O=c1c(-c2ccccc2)nc2ccccc2n1C(c1ccccn1)c1nc2ccccc2[nH]1 (stereo not given) | nt | + | 4 | nt | i
CCOC(=O)Cc1csc(NC(=O)/C=C/c2ccc(Cl)cc2)n1 | -1 | + | -41 | 10 | i
SMILES | procasp3 activ | Neddyl block | proKLK7 act | procasp7 counter | Neddyl conf
O=S1(=O)c2ccc(Br)cc2OC[C@@H](c2ccccc2)N1Cc1cn(CCC2OCCCO2)nn1 | nt | nt | 0 | nt | nt
COc1cc(/C=N/n2nnnc2N)ccc1O | 0 | i | -2 | -4 | nt
O=C(N/N=C/c1cccn1-c1ccc(O)cc1)c1cccc2ccccc12 | 4 | + | -3 | -4 | i
CC1(C)Oc2ccc3ccc(=O)oc3c2/C(=C/O)C1=O | 7 | + | 1 | 5 | i
c1ccc2c(c1)-c1cccc3cncc-2c13 | nt | + | -6 | nt | i
Cc1nc(C(=O)N/N=C/c2[nH]ncc2Br)cs1 | -1 | + | 0 | -2 | i
